Redox H2O2 prof: compounds producing H2O2 with reducing agent – biochemical, NIH compound library profiling, artefact control for MLSCN library redox annotation, primary screen. DTT-dependent redox cycling H2O2, phenol red/HRP absorbance; 100% = 100 µM peroxide control, 0% = buffer. activation, % at 10 µM. 200,000 tested, 0.03% active. AID 878, 2007;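 active = activation of at least 50% relative to the plate's high and low controls in the primary single-dose screen; inactive = activation below 50%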;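 also: compound incubated with DTT at 0.8 mM final as the reducing agent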
T cruzi inh: inhibitors of intracellular T. cruzi growth, primary screen, luminescence, NIH3T3 host cells | T. cruzi beta-gal in NIH3T3, 90 h | inhibition, % (test concentration not listed) | 300,000 tested, 1.4% active | AID 1885, 2009;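 active = mean inhibition across valid replicates above about 55%, limit read from the data; inconclusive = mean below that limit but half or more replicates reach it; inactive = mean below it, under half of replicates reach it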;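 also: signal also drops with host cell toxicity which is not excluded here; higher percent means less beta-gal luminescence so fewer parasites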
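Assay system: NIH/3T3 host cells with β-galactosidase reporter T. cruzi; input: 5,000 host fibroblasts per well; compound: single 50 nL compound addition per well in DMSO; timing: ≥90 h infection period, 3 h prior cell attachment; measured by: GalScreen β-gal luminescence, detergent lysis, 60 min; evaluation: percent inhibition of parasite-derived β-gal signal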
L major viab: Leishmania major promastigote growth inhibition, primary screen; Leishmania major promastigotes, resazurin fluorescence viability; inhibition, % at 10 µM; 200,000 tested, 9% active; AID 1063, 2008; in the data active = inhibition above about 50%;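 also: promastigotes grown with compound for 44 hours at 28 °C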
MPTP inh: mitochondrial permeability transition pore inhibitors, primary screen, biochemical, isolated mouse mitochondria, absorbance; Ca2+ swelling absorbance, 30 min; inhibition, % at 10 µM; 360,000 tested, 1.4% active;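 active = inhibition of 50% or more, scaled per plate between neutral and stimulator controls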
Lipid droplet: inhibitors of hepatocyte lipid droplet formation, primary screen, imaging, high-throughput imaging, BODIPY stain | AML12 mouse hepatocytes, oleate lipid droplets | inhibition, % at 6.5 µM | 240,000 tested, 0.4% active | AID 1656, 2009;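 active = lipid droplet intensity inhibited by at least 50%, with more than 500 cells counted; inconclusive = wells with under 300 cells, treated as cytotoxic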
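Technique: fluorescence imaging, 20x objective, two fields per well / Assay system: AML12 hepatocytes (mouse) / Measure: % inhibition of lipid droplet signal / Doses: 6.5 µM single-point dosing / Incubation: overnight exposure / Reagent: 100 µM oleic acid challenge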
MPTP counter: fluorescence retest of MPTP screen hits in isolated mitochondria, single concentration; inhibition, % at 10 µM; shares compounds with MPTP inh; 5,000 tested, 78% active; AID 624504, 2012; membrane potential, Rhodamine 123 fluorescence; in the data active = inhibition above about 22%
MPTP abs DR: mitochondrial permeability transition pore inhibitors, dose response, biochemical, absorbance, uHTS hits | shares compounds with MPTP inh | isolated mitochondria swelling | IC50, µM | 780 tested, 58% active | AID 651561, 2012; in the data active = IC50 below about 20 µM
MPTP cs DR: fluorescent counter-screen in isolated mitochondria, dose response, counter-screen for MPTP inhibitor project, biochemical, fluorescence, uHTS hits; shares compounds with MPTP inh; isolated mitochondria counterscreen, fluorescence read-out; IC50, µM; 780 tested, 49% active; AID 651564, 2012; in the data active = IC50 below about 80 µM
Numbers stand for hits; – = inactive; ? = inconclusive; · = no result shown. The full list was thinned out, with hits kept by preference.

SMILES	Redox H2O2 prof	T cruzi inh	L major viab	MPTP inh	Lipid droplet	MPTP counter	others
CCN(CC)CCNC(C(=O)Nc1ccc([N+](=O)[O-])cc1Br)c1ccccc1 (stereo not drawn)	–	–	–	61.2	–	–	MPTP abs DR=–;MPTP cs DR=–
CSCCC(NS(=O)(=O)c1ccc(Cl)cc1)C(=O)OCC(=O)N(C(C)C)C(C)C (stereo not drawn)	–	–	–	–	–	·
Cc1nn(-c2ccc(Cl)cc2)c2[nH]c(CCl)cc(=O)c12	·	–	·	81	–	81
CC1CCCC(NC(=O)COC(=O)[C@@H](NC(=O)c2ccco2)C(C)C)C1C (stereo partly drawn)	–	–	–	–	–	·
O=C(Cn1cnc2ccccc21)Nc1ccc(SC(F)F)cc1	–	–	–	93.2	–	86.6
CC(CN1CCC(O)CC1)c1ccccc1 (stereo not drawn)	·	–	·	–	–	·
COCCn1c(SCC(=O)NC2CCCCC2)nnc1-c1ccncc1	·	–	·	–	–	·
Cn1c(=O)c2c(nc(N3CCOCC3)n2C/C=C/c2ccccc2)n(C)c1=O	·	–	·	–	–	·
CCCN(CCC)S(=O)(=O)c1ccc(C(=O)Nc2nc(-c3ccccc3)c(C(=O)OCC)s2)cc1	–	–	–	80.2	–	–	MPTP abs DR=13.9;MPTP cs DR=12.2
O=C(CCCN1C(=O)/C(=C\c2cccs2)SC1=S)Nc1cc([N+](=O)[O-])ccc1O	·	–	·	74	–	64
COc1ccc(-c2csc(NC(=O)CSc3nc(SC)ns3)n2)cc1	–	–	51.7	65.1	–	74.3
O=C(Nc1cc(S(=O)(=O)Nc2ccccc2Cl)ccc1O)c1sc2cc(Cl)ccc2c1Cl	–	–	–	94.2	–	–
S=C(NCCc1ccccc1)NC1CCC(NC(=S)NCCc2ccccc2)CC1 (stereo not drawn)	–	–	–	–	–	·
Cn1c(-c2ccc3c(c2)OCO3)cnc1NC(=O)CCC(=O)NCCc1ccccc1	–	–	–	–	·	·
Cc1ccc(S(=O)(=O)Nc2ccc3nc(N)sc3c2)cc1	–	–	–	85	·	38
Cc1cc(C)c(NC(=S)NC(NC(=O)c2ccccc2)C(Cl)(Cl)Cl)c(C)c1 (stereo not drawn)	–	–	–	76.5	–	83.6
Fc1ccc(Nc2c3c(nc4ccccc24)CCC3)cc1	–	58	72	70	–	84
COc1ccccc1NC(=O)CCN1C(=O)C2C3CCC(C3)C2C1=O (stereo not drawn)	·	–	·	–	–	·
C=CC[n+]1ccc(/C=C2\C=Cc3cc(C)ccc3N2CC)c2ccccc21	–	·	100	102	–	76
O=c1c(Cl)c(N2CCC3(CC2)OCCO3)cnn1C12CC3CC(CC(C3)C1)C2	·	–	·	–	–	·
O=C1NC(=S)S/C1=C\c1cc(Cl)ccc1Cl	·	·	·	98.5	·	84.0
COc1cc(/C=N/NC(=O)C2c3ccccc3Oc3ccccc32)ccc1O	–	–	–	83	·	–	MPTP abs DR=16;MPTP cs DR=–
O=C(CN(Cc1ccccc1)C(=O)c1csnn1)NCc1ccccc1	–	–	–	–	–	·
O=C1/C(=C\c2cccc(O)c2O)SC(=S)N1Cc1ccccc1	·	–	·	92	–	46
O=C1c2cc(Br)ccc2N(Cc2ccc(Br)cc2)S(=O)(=O)C1c1cc(Cl)c(Cl)cc1[N+](=O)[O-] (stereo not drawn)	·	·	·	66	·	–
SMILES	Redox H2O2 prof	T cruzi inh	L major viab	MPTP inh	Lipid droplet	MPTP counter	others
CC1(C)CC(=NNC(=O)c2n[nH]c3c2CCC3)CC(C)(C)N1	–	–	–	–	–	·
COc1ccc(NC(=O)O/N=C/c2c(C)nn(C(C)(C)C)c2C)cc1	·	–	·	–	–	·
CCCCOc1nc2ccccc2nc1C(C#N)S(=O)(=O)c1ccccc1 (stereo not drawn)	–	–	–	51.2	–	77.9
CC12CCC(C(=O)NC3CCCCC3)([C@H](Br)C1=O)C2(C)C (stereo partly drawn)	·	–	·	–	–	·
CC1CCc2c(sc(NC(=S)NC(=O)c3ccccc3)c2C#N)C1 (stereo not drawn)	·	–	·	66	–	70
COc1ccccc1Nc1nc(-c2sc(NC(=O)c3cccc(Cl)c3)nc2C)cs1	–	–	–	·	·	·
C=CCNc1nc(NCc2ccc(N(C)C)cc2)c2sc(-c3ccccc3)cc2n1	·	·	·	–	·	·
Cc1ccccc1Nc1nc(N)nc(COC(=O)c2ccco2)n1	·	·	·	–	·	·
Cc1ccc(C(C#N)c2ccc3c(C(F)(F)F)cc(C(F)(F)F)nc3n2)cc1 (stereo not drawn)	–	–	–	113.1	·	68.5
CC(=O)c1cccc(NC(=O)Nc2cnn(Cc3ccc(Cl)cc3Cl)c2)c1	–	–	–	73	–	71
CCOC(=O)c1cc2c(C)n(-c3ccc(C)cc3)c(C)c2ccc1=O	–	–	–	82	·	35
Cc1oc(C(C)(C)C)cc1C(=O)NCc1ccc2c(c1)OCO2	·	–	·	63	–	28
CC(C1CC1)N(Cc1ccccc1)C(=S)Nc1cccc(C(F)(F)F)c1 (stereo not drawn)	–	–	87.5	65.4	–	84.6
CN1CCN(CC(O)Cn2c3ccccc3c3ccccc32)CC1 (stereo not drawn)	·	–	·	–	–	·
O=C(COC(=O)C1(c2ccc(F)cc2)CCCC1)NCc1ccco1	–	–	–	90	–	–	MPTP abs DR=–;MPTP cs DR=61
CCN(CC)c1ccc2nc3ccc(N)cc3[n+](-c3ccccc3)c2c1	·	·	·	54	·	24
CCOc1ccccc1-c1cc(-c2ccc(OC)cc2)nc2c1c(=O)n(C)c(=O)n2C	·	–	·	82.8	–	–	MPTP abs DR=–;MPTP cs DR=–
COc1cccc(NC(=O)CSc2nnc(Cc3cccs3)n2-c2ccc(C)cc2)c1	–	–	–	–	–	·
O=C(CNC(=O)c1cccc(Br)c1)N/N=C/c1cc(Br)cc(Br)c1O	–	–	–	66.2	–	–
CCN(CC)S(=O)(=O)c1ccc(N2CCOCC2)c(NC(=O)Cc2ccccc2)c1	–	–	–	–	–	·
O=C(NC(=S)N1CCOCC1)c1cc2ccccc2o1	–	–	–	–	–	·
CCC(CC)C(=O)N1CC(=O)Nc2ccc(F)cc2C1c1ccc(F)cc1 (stereo not drawn)	·	–	·	–	–	·
Cc1cc(/C=C2\SC(=S)NC2=O)c(C)[nH]1	–	–	–	–	–	·
O=C(CSCc1ccccc1)Nc1ccc(F)c(F)c1	–	–	–	71.0	–	63.1
COC(=O)c1cccc(NC(=O)Nc2ccc(Cl)cc2)c1	·	–	·	77	–	92
COCCN(CC(=O)NC1CCCCC1)C(=O)CCCC(=O)Nc1ccccn1	–	–	–	–	–	·
COc1ccc(N2CCN(CC(=O)Nc3ccc(C)c(C)c3)CC2)cc1	·	–	·	–	–	·
CN(C)CCNc1nc2c(c(=O)[nH]c(=O)n2C)n1CC(O)COc1ccc(Cl)cc1 (stereo not drawn)	–	–	–	–	·	·
